Ki data for 25 molecules are collected here from ChEMBL document CHEMBL1145556, “Development of potent and selective phosphinic peptide inhibitors of angiotensin-converting enzyme 2” (J Med Chem, 2008).

Assay [1] addresses Angiotensin-converting enzyme 2 (Homo sapiens, UniProt Q9BYF1). Description: Inhibition of ACE2. The method, boiled down: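 Recombinant ACE2 (0.3 nM final) preincubated with inhibitor for 45 min, then Mca-APK(Dnp) substrate (35 µM final) added. Run at 25 °C in 50 mM Hepes pH 6.8, 1 M NaCl, 10 µM ZnCl2. Fluorescence rise followed continuously (ex 320, em 405 nm) at under 10% substrate use. Triplicates at five inhibitor concentrations giving 20–80% inhibition; Ki by the Horovitz–Levitzki method.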

Assay [2] is described as follows: Inhibition of ACE. The method, boiled down:
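Somatic ACE (0.5 nM) with Mca-Ala-Ser-Asp-Lys-Dpa-OH substrate (15 µM). Otherwise as for ACE2: 45 min enzyme–inhibitor preincubation, 25 °C, 50 mM Hepes pH 6.8, 1 M NaCl, 10 µM ZnCl2. Continuous fluorescence read-out (ex 320, em 405 nm) of initial rates. Triplicates at five concentrations spanning 20–80% inhibition; Ki by the Horovitz–Levitzki method.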

The next assay concerns the target T1, Carboxypeptidase A1 (Bos taurus, UniProt P00730).
T1 sequence (P00730 whole entry): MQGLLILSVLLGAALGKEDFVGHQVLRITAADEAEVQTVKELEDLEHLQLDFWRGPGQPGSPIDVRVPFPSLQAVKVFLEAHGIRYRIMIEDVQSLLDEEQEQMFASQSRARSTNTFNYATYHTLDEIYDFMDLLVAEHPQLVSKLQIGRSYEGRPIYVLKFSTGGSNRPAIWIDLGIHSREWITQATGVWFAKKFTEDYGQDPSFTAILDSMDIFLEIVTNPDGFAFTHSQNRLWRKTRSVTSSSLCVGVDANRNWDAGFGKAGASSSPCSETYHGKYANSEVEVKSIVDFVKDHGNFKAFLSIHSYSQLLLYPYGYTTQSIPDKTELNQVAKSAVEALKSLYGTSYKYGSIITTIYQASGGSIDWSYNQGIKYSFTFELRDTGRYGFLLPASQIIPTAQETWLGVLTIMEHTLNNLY
Description: Inhibition of bovine carboxypeptidase A. The method, boiled down: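 Bovine pancreatic carboxypeptidase A (0.5 nM) mixed with inhibitor in 50 mM Tris-HCl, 1 M NaCl, pH 7.5. Reaction started by adding furylacryloyl-Phe-Phe (50 µM).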

Sequence of Angiotensin-converting enzyme 2 (Q9BYF1 whole entry): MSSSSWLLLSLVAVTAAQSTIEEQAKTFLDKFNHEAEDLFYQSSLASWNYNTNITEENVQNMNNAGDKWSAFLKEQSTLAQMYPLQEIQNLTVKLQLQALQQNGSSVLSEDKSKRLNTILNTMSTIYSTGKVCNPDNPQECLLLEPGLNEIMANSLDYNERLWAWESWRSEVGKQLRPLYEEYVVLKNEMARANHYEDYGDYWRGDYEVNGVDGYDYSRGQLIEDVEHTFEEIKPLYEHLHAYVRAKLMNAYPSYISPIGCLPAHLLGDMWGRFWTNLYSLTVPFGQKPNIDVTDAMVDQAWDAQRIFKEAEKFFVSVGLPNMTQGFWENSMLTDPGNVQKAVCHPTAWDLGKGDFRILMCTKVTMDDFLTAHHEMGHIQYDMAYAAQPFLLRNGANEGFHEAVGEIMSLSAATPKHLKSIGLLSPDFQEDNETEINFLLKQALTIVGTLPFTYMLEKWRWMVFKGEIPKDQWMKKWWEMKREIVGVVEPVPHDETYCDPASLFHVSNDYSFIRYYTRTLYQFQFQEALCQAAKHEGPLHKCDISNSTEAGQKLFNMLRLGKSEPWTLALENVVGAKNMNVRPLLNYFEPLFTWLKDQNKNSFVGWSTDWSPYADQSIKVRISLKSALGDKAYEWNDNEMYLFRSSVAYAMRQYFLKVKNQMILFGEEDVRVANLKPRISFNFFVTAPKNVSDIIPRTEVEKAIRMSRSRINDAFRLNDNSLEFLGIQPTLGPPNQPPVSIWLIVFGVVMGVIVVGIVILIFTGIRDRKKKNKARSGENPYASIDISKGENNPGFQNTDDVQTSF

In assay [1], `O=C(N[C@H](Cc1ccccc1)P(=O)(O)C[C@@H](Cc1ccccc1)C(=O)O)OCc1ccccc1` registered an inhibitory constant (Ki) of more than 10000 nM. With `C[C@@H](NC(=O)OCc1ccccc1)P(=O)(O)C[C@@H](Cc1ccccc1)C(=O)O`, the inhibition constant Ki in assay [1] is more than 10000 nM.

In turn, `CC(=O)N[C@@H](Cc1ccccc1)C(=O)N1CCC[C@@H]1P(=O)(O)C[C@@H](Cc1ccccc1)C(=O)O` gave an inhibition constant Ki in assay [1] of 5.2 nM.

With `O=C(O)[C@H](Cc1ccccc1)CP(=O)(O)[C@H]1CCCN1C(=O)OCc1ccccc1`, the inhibition constant (Ki) in assay [1] is 300 nM. On to `O=C(O)[C@H](Cc1ccccc1)CP(=O)(O)[C@H]1CCCN1`, for which the Ki in assay [1] is more than 10000 nM. With `CC(=O)N[C@@H](CC(C)C)C(=O)N1CCC[C@@H]1P(=O)(O)CC(Cc1cc(-c2ccccc2)no1)C(=O)O` (stereo partly specified), the figures for the Ki (in assay [2]; on Carboxypeptidase A1; in assay [1]) were more than 10000 nM, 35 nM and 1.25 nM, respectively. Regarding `CC(=O)N[C@@H](CCC(=O)O)C(=O)N1CCC[C@@H]1P(=O)(O)C[C@@H](Cc1ccccc1)C(=O)O`, the Ki in assay [1] amounted to 7 nM. In assay [1], `CC(C)C[C@@H](NC(=O)OCc1ccccc1)P(=O)(O)C[C@@H](Cc1ccccc1)C(=O)O` displayed a Ki of 8000 nM.

In assay [1], `CC(C)C[C@@H](N)P(=O)(O)C[C@@H](Cc1ccccc1)C(=O)O` registered a Ki of more than 10000 nM. Molecule `C[C@@H](N)P(=O)(O)C[C@@H](Cc1ccccc1)C(=O)O` displayed a Ki in assay [1] of more than 10000 nM. `CC(=O)N[C@@H](Cc1c[nH]cn1)C(=O)N[C@H](CC(C)C)P(=O)(O)CC(Cc1cc(-c2ccccc2)no1)C(=O)O` (stereo partly specified): the inhibitory constant (Ki) is more than 10000 nM at Carboxypeptidase A1 and 220 nM in assay [1]. In the same order, the values of `CC(=O)N[C@@H](Cc1c[nH]cn1)C(=O)N[C@H](CC(C)C)P(=O)(O)C[C@@H](Cc1ccccc1)C(=O)O` are 175 nM and 800 nM. As to `CC(=O)N[C@@H](CC(C)C)C(=O)N[C@H](Cc1ccccc1)P(=O)(O)C[C@@H](Cc1ccccc1)C(=O)O`, the Ki on Carboxypeptidase A1 is 0.3 nM; in assay [1] it was 920 nM. Regarding `CC(=O)N[C@@H](Cc1c[nH]cn1)C(=O)N1CCC[C@@H]1P(=O)(O)CC(Cc1cc(-c2ccccc2)no1)C(=O)O` (stereo partly specified), the inhibition constant (Ki) in assay [2] is more than 10000 nM; at Carboxypeptidase A1 it was 1050 nM; in assay [1], 0.4 nM. With `C[C@H](CP(=O)(O)[C@H]1CCCN1C(=O)OCc1ccccc1)C(=O)O`, in assay [1], the inhibitory constant (Ki) was determined as 3000 nM. Still for that read-out and setting: the same measure for `CC(=O)N[C@@H](C)C(=O)N1CCC[C@@H]1P(=O)(O)C[C@@H](Cc1ccccc1)C(=O)O`: 7.5 nM. On the same count and under the same terms, the same measure for `CC(=O)N[C@@H](Cc1ccc(O)cc1)C(=O)N1CCC[C@@H]1P(=O)(O)C[C@@H](Cc1ccccc1)C(=O)O`: 5.2 nM; for `CC(=O)N[C@H](C(=O)N1CCC[C@@H]1P(=O)(O)C[C@@H](Cc1ccccc1)C(=O)O)C(C)C`: 6.6 nM; for `CC(C)C[C@H](CP(=O)(O)[C@H]1CCCN1C(=O)OCc1ccccc1)C(=O)O`: 300 nM. The same measure, in the same setting: the same measure for `CC(=O)N[C@@H](CCCCN)C(=O)N1CCC[C@@H]1P(=O)(O)C[C@@H](Cc1ccccc1)C(=O)O`: 6.5 nM; for `N[C@H](Cc1ccccc1)P(=O)(O)C[C@@H](Cc1ccccc1)C(=O)O`: more than 10000 nM. In the case of `CC(=O)N[C@@H](CC(C)C)C(=O)N1CCC[C@@H]1P(=O)(O)C[C@@H](Cc1ccccc1)C(=O)O` (stereo in doubt), the Ki in assay [2] was more than 10000 nM; on Carboxypeptidase A1, 0.5 nM; in assay [1] it was 0.13 nM. As to `CC(=O)N[C@@H](Cc1c[nH]cn1)C(=O)N1CCC[C@@H]1P(=O)(O)C[C@@H](Cc1ccccc1)C(=O)O` (stereo in doubt), the inhibition constant (Ki) was more than 10000 nM in assay [2], 60 nM at Carboxypeptidase A1 and 0.7 nM in assay [1].

For the molecule `CC(=O)N[C@@H](CC(C)C)C(=O)N1CCC[C@@H]1P(=O)(O)C[C@@H](Cc1ccccc1)C(=O)O` (stereo in doubt; 28), the Ki in assay [1] was 0.35 nM. On the same count and under the same terms, to `CC(=O)N[C@@H](Cc1c[nH]cn1)C(=O)N1CCC[C@@H]1P(=O)(O)C[C@@H](Cc1ccccc1)C(=O)O` (stereo in doubt; 34) belongs 2.1 nM.
